MC4R antagonist: human MC4R antagonism in cAMP assay; P32245; MC4R-expressing cells, MTII-stimulated cAMP, LANCE TR-FRET; inhibition, % at 6.5 µM; actives 0.48% (n = 360,000); AID 540295;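 active = inhibition above its plate's cutoff, the mean of tested wells on that plate plus 3 SD, cut at about 29% in these data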;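 also: 0% = Melanotan II alone and 100% = Melanotan II plus saturating MCL0020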
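Material – human MC4R-expressing U2OS cells · Repeats – no replicates · Detection – TR-FRET with Eu-cAMP and labeled anti-cAMP, 671 nm · Times – compound 30 min, challenge 1 h, detection 1 h · Compound – single nominal compound dose of 6.5 µM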
CSC inhib: cancer stem cell inhibition; cancer stem cell-like cells viability, luminescence; inhibition, % at 7.5 µM; actives 1.1% (n = 300,000); AID 2717; in the data active = inhibition above about 75%; tested in HMLE shEcad cells
TMEM16A inh: blocks the mouse calcium-activated chloride channel TMEM16A; HEK293 TMEM16A/YFP iodide influx fluorescence, ionomycin; normalized B-score (activity score, 25-100; higher = stronger inhibition) at 10 µM; actives 1.2% (n = 310,000); AID 588511;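 active = ratio plate-corrected score three or more library SD toward inhibition, starting fluorescence score within five deviations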;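 also: score derived from kinetic fluorescence span divided by baseline fluorescence per well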
Target sequence (Q8BHY3 whole entry, looked up): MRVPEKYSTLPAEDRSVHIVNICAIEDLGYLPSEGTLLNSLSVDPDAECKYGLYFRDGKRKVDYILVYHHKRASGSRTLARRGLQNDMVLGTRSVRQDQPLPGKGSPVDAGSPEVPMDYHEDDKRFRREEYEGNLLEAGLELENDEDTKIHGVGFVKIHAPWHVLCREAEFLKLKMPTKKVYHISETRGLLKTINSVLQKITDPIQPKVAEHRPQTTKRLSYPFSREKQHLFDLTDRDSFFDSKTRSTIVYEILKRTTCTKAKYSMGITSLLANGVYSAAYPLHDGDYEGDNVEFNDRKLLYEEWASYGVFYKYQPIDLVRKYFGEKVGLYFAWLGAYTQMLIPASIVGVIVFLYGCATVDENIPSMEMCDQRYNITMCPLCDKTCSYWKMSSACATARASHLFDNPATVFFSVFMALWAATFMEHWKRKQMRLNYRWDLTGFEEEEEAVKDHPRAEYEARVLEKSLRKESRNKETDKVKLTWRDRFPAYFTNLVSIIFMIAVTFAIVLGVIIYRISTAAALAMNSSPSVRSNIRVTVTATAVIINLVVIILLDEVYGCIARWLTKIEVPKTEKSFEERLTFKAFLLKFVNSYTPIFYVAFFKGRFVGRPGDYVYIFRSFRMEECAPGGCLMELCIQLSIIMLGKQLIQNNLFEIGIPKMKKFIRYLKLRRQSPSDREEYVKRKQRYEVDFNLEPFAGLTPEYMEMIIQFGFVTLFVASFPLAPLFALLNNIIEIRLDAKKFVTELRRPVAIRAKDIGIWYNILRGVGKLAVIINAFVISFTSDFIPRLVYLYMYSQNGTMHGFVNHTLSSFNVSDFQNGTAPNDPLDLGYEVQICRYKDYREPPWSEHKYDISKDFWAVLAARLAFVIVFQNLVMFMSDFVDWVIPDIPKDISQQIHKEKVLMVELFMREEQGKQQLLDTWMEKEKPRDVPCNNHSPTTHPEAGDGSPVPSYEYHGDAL
Beta cell apopt: blocks beta cell apoptosis | AID 435005 | protection from apoptosis, % (test concentration not listed) | actives 0.8% (n = 300,000) | INS-1E cytokine-induced death, ATP luminescence, 48 h; percent of positive-control rescue, neutral wells zero;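 active = Every replicate reaches about 75%, or at least half do and their mean reaches it too, limit read from the data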;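 also: 0% = cytokine-treated negative control wells and 100% = positive control rescue; higher means more ATP so stronger rescue from cytokine killing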
ANO1 activ: activates or potentiates the mouse TMEM16A chloride channel; Q8BHY3; HEK293 TMEM16A/YFP-H148Q/I152L, iodide quench fluorescence; hits give low values; B-score at 10 µM; actives 0.3% (n = 340,000); AID 623877;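 active = fluorescence-ratio B-score plate-corrected deviation score at least 3 library SD below zero, with starting fluorescence score within 5 deviations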;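 also: channel opened by trigger with iodide after compound preincubation; score built on the fluorescence ratio of max minus min over baseline; more negative score means more quench and so TMEM16A activation or potentiation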
MC4R ag barr: human MC4R agonism via beta-arrestin; AID 540308; actives 0.98% (n = 360,000); U2OS MC4R beta-arrestin complementation, luminescence; percent of melanotan II response, DMSO zero; activation, % at 8.9 µM;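 active = activation above a per-plate cutoff, the mean activation of sample wells on that plate plus 3 SD, cut at about 8% in these data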
* marks the source's active call; other numbers are inactive results; i = inactive; . = not tested or not shown. Only some compounds are listed: those with a hit (about 3.8% of all), similar ones and a draw of the others.

SMILES | MC4R antagonist | CSC inhib | TMEM16A inh | Beta cell apopt | ANO1 activ | MC4R ag barr
Cn1cc(CNCc2ccc(OC(F)(F)F)cc2)c(-c2ccc3c(c2)OCCO3)n1 | -6.7 | 30.4 | i | 141.5* | i | 3.6
CCN(CC)C(=O)CSc1nc(-c2ccccc2)ccc1C#N | 10.2 | -6.1 | i | -3.9 | i | -3.2
O=S(=O)(Nc1nc2ccccc2nc1Nc1cccc(S(=O)(=O)N2CCCCC2)c1)c1ccccc1 | 13.2 | 124.1* | 100* | 57.0 | i | 8.5*
O=C(COC(=O)C1CC2C=CC1C2)Nc1cccc(S(=O)(=O)N2CCCCCC2)c1 (stereo unspecified) | 11.8 | -9.8 | 100* | 4.1 | i | 2.5
CCCCCC(=O)N1C[C@@H](n2cc(-c3ccc(F)cc3)nn2)[C@H](O)C[C@@H]1c1ccc(OC)cc1 | 9.8 | . | . | . | . | 1.1
Cc1[nH]c2ccccc2c1CN1CCN(c2ccccn2)CC1 | 4.9 | -10.0 | i | 92.3* | i | -1.9
CN(C)c1ccc(C(=O)Nc2ccc(CN3CCS(=O)(=O)CC3)cc2)cc1 | 13.9 | -5.8 | i | -3.8 | i | 0.2
Cc1c(CCOC(=O)C23CC4CC(CC(C4)C2)C3)sc[n+]1Cc1ccccc1 | 3.2 | 44.8 | i | 10.1 | i | -1.1
CCCCOc1ccc(C)cc1CN(CCO)CCO | 0.8 | -15.3 | i | -6.4 | i | -0.1
CC(C)COCc1ccc(O)c2ncccc12 | 1.4 | 10.4 | i | 89.4* | i | -3.0
CC(=O)Oc1ccc(C#C/C=C2\c3ccccc3C(=O)N2c2ccccc2)cc1 | 8.2 | 133.8* | . | 4.9 | i | 1.5
O=C(Nc1c2c(nn1-c1ccccc1)CS(=O)(=O)C2)C1CC1 | -0.7 | . | . | . | . | -0.5
S=C(Nc1ccccc1)N1CCN(C(=S)Nc2ccccc2)CC1 | . | 9.0 | i | -4.9 | . | .
CCc1cc(C(=O)N2CCCC(C(=O)c3cccc4ccccc34)C2)n(C)n1 (stereo unspecified) | 14.1 | -8.7 | 25* | 4.7 | i | -2.3
CN(C(=O)CSc1cc(C(=O)c2nccn2C)c2ccccc2n1)c1ccccc1 | 13.4 | . | i | 106.5* | i | 1.4
COc1cccc(NC(=S)N2CCN(S(C)(=O)=O)CC2)c1 | -1.9 | 1.4 | i | -0.6 | i | -3.8
COc1ccc(NCC(=O)NN=C2CCS(=O)(=O)c3ccc(F)cc32)cc1 | -3.1 | -12.7 | . | -5.5 | . | -2.1
COc1ccc2cc(C(=O)N(C)CC(=O)Nc3ccccc3Br)ccc2c1 | 4.2 | -2.3 | . | -2.0 | i | -0.4
OCCCCNCc1ccc(OCc2ccc(Cl)cc2Cl)cc1 | 1.5 | 91.4* | i | 43.9 | i | 3.2
O=C(N/N=C/c1ccc(OCc2ccccc2)cc1)c1ccncc1 | 16.2 | 6.1 | i | 1.2 | i | -3.0
Cc1nonc1OCCN1CCN(c2ccc([N+](=O)[O-])cc2)CC1 | 5.1 | 1.6 | i | 4.9 | i | -2.1
N/C(Cc1ccc(Cl)c(Cl)c1)=N\OC(=O)c1cccs1 | -6.8 | -5.7 | i | -3.8 | i | 8.6*
O=C(COC(=O)COc1cccc(C(F)(F)F)c1)NC(=O)NC1CCCCC1 | -2.2 | -6.9 | i | -9.5 | i | 8.7*
Cc1nc2ccccc2nc(C)c1=NOCc1cccc(Cl)c1 | 4.1 | -0.1 | i | -3.8 | i | -0.1
CC(C)C[C@H](NC(=O)c1nc[nH]c1C(=O)NCC(=O)OCc1ccccc1)C(=O)OC(C)(C)C | 2.7 | -8.3 | i | -7.2 | -14.8* | 2.5
SMILES | MC4R antagonist | CSC inhib | TMEM16A inh | Beta cell apopt | ANO1 activ | MC4R ag barr
COc1ccc(/C=N/Nc2cc(C)nc3ccc(Br)cc23)cc1 | 7.0 | 107.4* | i | 100.2* | i | 15.7*
Cc1ccc(-c2nc(N/N=C/c3cccnc3)c3ccccc3n2)cc1 | 8.2 | 41.1 | i | 75.6* | i | 1.2
Cc1cc(C)cc(OCC(=O)Nc2ccc3c4c(cccc24)CC3)c1 | 11.6 | -2.8 | i | 4.7 | i | -0.4
Cc1nc2sc3c(NCc4ccco4)ncnc3c2c2c1COC(C)(C)C2 | -7.0 | 85.2* | i | 0.2 | i | -0.2
CCOc1ccc2oc(C(=O)NCc3ccccc3CN3CCCC3)c(C)c2c1 | 3.2 | 10.1 | . | -5.8 | i | 0.0
Cc1ccc(NC(=O)CC2S/C(=N/c3nccs3)N(C)C2=O)cc1C (stereo unspecified) | -2.5 | 1.0 | i | -2.0 | i | 8.6*
CC(OC(=O)c1cc2sccc2n1C)C(=O)NCc1ccc(F)cc1 (stereo unspecified) | 0.6 | 2.6 | i | . | i | -1.9
S=C(Nc1cccc(Cl)c1)Nc1ccccc1Oc1ccccc1 | 9.5 | . | 100* | -2.1 | i | 6.2
N/C(=N\N=C/c1ccc(F)cc1)N/N=C\c1ccc(F)cc1 | 15.3 | 77.3* | i | 7.8 | i | -0.5
COC(=O)c1sc(N2C(=O)C(O)=C(C(=O)c3ccc(C)o3)C2c2ccc([N+](=O)[O-])cc2)nc1C (stereo unspecified) | -3.0 | -6.2 | i | -2.3 | i | -4.3
CC(=O)C1=C(O)C(=O)N(c2ccc(C(=O)O)cc2)C1c1ccccc1 (stereo unspecified) | 11.3 | -10.4 | i | -1.2 | -13.8* | -3.0
O=C(COC(=O)c1cccc(S(=O)(=O)N2CCCCC2)c1)NCc1ccccc1 | -12.0 | . | . | . | i | -0.5
CS(=O)(=O)c1ccc(-n2nnc3ccccc32)c([N+](=O)[O-])c1 | -0.1 | 1.6 | i | . | i | -1.7
COc1ccccc1-c1cc(C(F)(F)F)nc(S(=O)(=O)CCCC(=O)NCc2ccc(F)cc2)n1 | 12.0 | 76.6* | i | -29.1 | i | -1.9
COc1ccccc1N1CCN(C(=O)[C@@H]2CCCN2C2=NS(=O)(=O)c3ccccc32)CC1 | 12.3 | . | . | . | . | 1.6
CCOc1ncccc1C(=O)NCC(c1ccco1)N1CCCCC1 (stereo unspecified) | 6.4 | 1.3 | . | -7.4 | i | -2.0
Cc1cc(=O)c(C(=O)Nc2cccc(N3CCCC3=O)c2)nn1-c1ccccc1F | -17.4 | -14.7 | . | -1.0 | -46.2* | -3.8
Nc1nc(-c2ccccn2)nc(N)c1Cc1c(F)cccc1Cl | 1.9 | 4.8 | i | 96.1* | i | -0.2
Cc1ccc(C)c(NS(=O)(=O)c2ccc3c(c2)Cc2cc(S(=O)(=O)Nc4cc(C)ccc4C)ccc2-3)c1 | 8.8 | 17.3 | i | 2.7 | i | 8.8*
